Test results from ChEMBL document CHEMBL1649165, “Activity profile in vitro of micafungin against Spanish clinical isolates of common and emerging species of yeasts and molds” (2009).
Converted amounts (≈) assume the structure as drawn.

Assays:
Type in all cases: functional
Phialemonium curvatum = assay: Antimicrobial activity against Phialemonium curvatum by broth microdilution method; details: Thyridium curvatum
Outline: (§1)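 Filamentous fungus clinical isolates tested by the AFST-EUCAST reference broth microdilution method for moulds. For echinocandins, the endpoint was the minimum effective concentration: the lowest drug concentration giving aberrant hyphal growth, read with an inverted microscope.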

Pichia kudriavzevii = assay: Antimicrobial activity against Candida krusei by broth microdilution method
Outline: (§2)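 Clinical isolates from human patients, tested by broth microdilution using the AFST-EUCAST reference procedure for fermentative yeasts. The MIC was read per that reference method.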

Pichia norvegensis = assay: Antimicrobial activity against Candida norvegensis by broth microdilution method; outline: as §2
Lewia infectoria = assay: Antimicrobial activity against Alternaria infectoria by broth microdilution method
Outline: (§3)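 Clinical mould isolates, tested by broth microdilution using the AFST-EUCAST reference method for filamentous fungi. For echinocandins, the endpoint was the minimum effective concentration: the lowest drug concentration giving aberrant hyphal growth, read with an inverted microscope.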

Torulaspora delbrueckii = assay: Antimicrobial activity against Candida coliculosa by broth microdilution method; outline: as §2
[1] = test system: Scopulariopsis brevicaulis; assay: Antimicrobial activity against Scopulariopsis brevicaulis by broth microdilution method; outline: as §1
Magnusiomyces capitatus = assay: Antimicrobial activity against Dipodascus capitatus by broth microdilution method
Fusarium solani = assay: Antimicrobial activity against Fusarium solani by broth microdilution method; outline: as §1
Fusarium oxysporum = assay: Antimicrobial activity against Fusarium oxysporum by broth microdilution method; outline: as §3
[Candida] zeylanoides = Antimicrobial activity against Candida zeylanoides by broth microdilution method; details: Dujonia zeylanoides; outline: as §2
Aspergillus ochraceus = assay: Antimicrobial activity against Aspergillus ochraceus by broth microdilution method; outline: as §3
Geotrichum candidum = assay: Antimicrobial activity against Galactomyces geotrichum by broth microdilution method
Clavispora lusitaniae = assay: Antimicrobial activity against Candida lusitaniae by broth microdilution method; outline: as §2
[Candida] intermedia = Antimicrobial activity against Candida intermedia by broth microdilution method; details: Sungouiella intermedia; outline: as §2
Aspergillus sydowii = assay: Antimicrobial activity against Aspergillus sydowii by broth microdilution method; outline: as §3
Aspergillus niger = assay: Antimicrobial activity against Aspergillus niger by broth microdilution method; outline: as §3
Aureobasidium pullulans = assay: Antimicrobial activity against Aureobasidium pullulans by broth microdilution method
Scytalidium hyalinum = assay: Antimicrobial activity against Scytalidium hyalinum by broth microdilution method; details: Neoscytalidium hyalinum; outline: as §1
Aspergillus sclerotiorum = assay: Antimicrobial activity against Aspergillus sclerotiorum by broth microdilution method; outline: as §3
Saccharomyces cerevisiae = assay: Antimicrobial activity against Saccharomyces cerevisiae by broth microdilution method
Scedosporium apiospermum = assay: Antimicrobial activity against Scedosporium apiospermum by broth microdilution method; outline: as §1
Exophiala jeanselmei = assay: Antimicrobial activity against Exophiala jeanselmei by broth microdilution method
Aspergillus versicolor = assay: Antimicrobial activity against Aspergillus versicolor by broth microdilution method; outline: as §3
Aspergillus glaucus = assay: Antimicrobial activity against Aspergillus glaucus by broth microdilution method; outline: as §3
Fennellia nivea = assay: Antimicrobial activity against Aspergillus niveus by broth microdilution method; outline: as §3
Paecilomyces lilacinus = assay: Antimicrobial activity against Paecilomyces lilacinus by broth microdilution method; details: Purpureocillium lilacinum; outline: as §1
Neurospora sitophila = assay: Antimicrobial activity against Chrysonilia sitophila by broth microdilution method; outline: as §3
Trichosporon ovoides = assay: Antimicrobial activity against Trichosporon ovoides by broth microdilution method
Outline: (§4)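 Nonfermentative yeast clinical isolates (Rhodotorula, Trichosporon) tested by broth microdilution. The EUCAST yeast recommendations were followed strictly, with one minor modification to improve growth. MIC was read as the endpoint.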

Naganishia albida = assay: Antimicrobial activity against Cryptococcus albidus by broth microdilution method
Outline: (§5)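 Clinical isolates of nonfermentative yeasts, tested by broth microdilution following EUCAST recommendations. The only change from that method was a minor modification to improve growth.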

Lecythophora hoffmannii = assay: Antimicrobial activity against Lecythophora hoffmannii by broth microdilution method; details: Coniochaeta hoffmannii; outline: as §1
Fusarium reticulatum = assay: Antimicrobial activity against Fusarium reticulatum by broth microdilution method; outline: as §1
Candida albicans = assay: Antimicrobial activity against Candida albicans by broth microdilution method; outline: as §2
[Candida] inconspicua = Antimicrobial activity against Candida inconspicua by broth microdilution method; details: Pichia inconspicua; outline: as §2
Rhizomucor = assay: Antimicrobial activity against Rhizomucor spp.by broth microdilution method; outline: as §1
Kluyveromyces marxianus = assay: Antimicrobial activity against Candida kefyr by broth microdilution method; outline: as §2
[2] = test system: Cryptococcus deneoformans; assay: Antimicrobial activity against Cryptococcus neoformans var. neoformans by broth microdilution method; outline: as §5
Trichosporon asahii = assay: Antimicrobial activity against Trichosporon asahii by broth microdilution method; outline: as §4
Papiliotrema laurentii = assay: Antimicrobial activity against Cryptococcus laurentii by broth microdilution method; outline: as §5
Lichtheimia corymbifera = assay: Antimicrobial activity against Mycocladus corymbiferus by broth microdilution method; outline: as §1
Lomentospora prolificans = assay: Antimicrobial activity against Scedosporium prolificans by broth microdilution method; outline: as §1

## CC[C@H](C)C[C@H](C)CCCCCCCCC(=O)N[C@H]1C[C@@H](O)[C@@H](NCCN)NC(=O)[C@@H]2[C@@H](O)CCN2C(=O)[C@H]([C@H](O)CCN)NC(=O)[C@H]([C@H](O)[C@@H](O)c2ccc(O)cc2)NC(=O)[C@@H]2C[C@@H](O)CN2C(=O)[C@H]([C@@H](C)O)NC1=O [CASPOFUNGIN]
Phialemonium curvatum
  MIC50: > 16 µg/mL
  MIC90: > 16 µg/mL
Pichia kudriavzevii
  MIC50: 0.25 µg/mL (≈ 0.229 µM)
  MIC90: 0.5 µg/mL (≈ 0.457 µM)
Pichia norvegensis
  MIC50: 0.06 µg/mL (≈ 0.0549 µM)
  MIC90: 0.5 µg/mL (≈ 0.457 µM)
Lewia infectoria
  MIC50: > 16 µg/mL
  MIC90: > 16 µg/mL
Torulaspora delbrueckii
  MIC50: 0.06 µg/mL (≈ 0.0549 µM)
  MIC90: 0.5 µg/mL (≈ 0.457 µM)
[1]
  MIC50: > 16 µg/mL
  MIC90: > 16 µg/mL
Magnusiomyces capitatus
  MIC50: > 16 µg/mL
  MIC90: > 16 µg/mL
Fusarium solani
  MIC50: > 16 µg/mL
  MIC90: > 16 µg/mL
Fusarium oxysporum
  MIC50: > 16 µg/mL
  MIC90: > 16 µg/mL
[Candida] zeylanoides
  MIC50: 0.06 µg/mL (≈ 0.0549 µM)
  MIC90: 0.5 µg/mL (≈ 0.457 µM)
Aspergillus ochraceus
  MIC50: 0.12 µg/mL (≈ 0.11 µM)
  MIC90: 0.5 µg/mL (≈ 0.457 µM)
Geotrichum candidum
  MIC50: > 16 µg/mL
  MIC90: > 16 µg/mL
Clavispora lusitaniae
  MIC50: 0.5 µg/mL (≈ 0.457 µM)
  MIC90: 1 µg/mL (≈ 0.915 µM)
[Candida] intermedia
  MIC50: 0.06 µg/mL (≈ 0.0549 µM)
  MIC90: 0.5 µg/mL (≈ 0.457 µM)
Aspergillus sydowii
  MIC50: 0.25 µg/mL (≈ 0.229 µM)
  MIC90: 1 µg/mL (≈ 0.915 µM)
Aspergillus niger
  MIC50: 0.25 µg/mL (≈ 0.229 µM)
  MIC90: 0.5 µg/mL (≈ 0.457 µM)
Aureobasidium pullulans
  MIC50: 0.25 µg/mL (≈ 0.229 µM)
  MIC90: 1 µg/mL (≈ 0.915 µM)
Scytalidium hyalinum
  MIC50: 0.25 µg/mL (≈ 0.229 µM)
  MIC90: 1 µg/mL (≈ 0.915 µM)
Aspergillus sclerotiorum
  MIC50: 0.12 µg/mL (≈ 0.11 µM)
  MIC90: 0.5 µg/mL (≈ 0.457 µM)
Saccharomyces cerevisiae
  MIC50: 0.5 µg/mL (≈ 0.457 µM)
  MIC90: 1 µg/mL (≈ 0.915 µM)
Scedosporium apiospermum
  MIC50: 2 µg/mL (≈ 1.83 µM)
  MIC90: > 16 µg/mL
Exophiala jeanselmei
  MIC50: 0.25 µg/mL (≈ 0.229 µM)
  MIC90: 1 µg/mL (≈ 0.915 µM)
Aspergillus versicolor
  MIC50: 0.25 µg/mL (≈ 0.229 µM)
  MIC90: 2 µg/mL (≈ 1.83 µM)
Aspergillus glaucus
  MIC50: 0.12 µg/mL (≈ 0.11 µM)
  MIC90: 0.5 µg/mL (≈ 0.457 µM)
Fennellia nivea
  MIC50: 0.12 µg/mL (≈ 0.11 µM)
  MIC90: 0.5 µg/mL (≈ 0.457 µM)
Paecilomyces lilacinus
  MIC50: > 16 µg/mL
  MIC90: > 16 µg/mL
Neurospora sitophila
  MIC50: > 16 µg/mL
  MIC90: > 16 µg/mL
Trichosporon ovoides
  MIC50: > 16 µg/mL
  MIC90: > 16 µg/mL
Naganishia albida
  MIC50: > 16 µg/mL
  MIC90: > 16 µg/mL
Lecythophora hoffmannii
  MIC50: 0.25 µg/mL (≈ 0.229 µM)
  MIC90: 1 µg/mL (≈ 0.915 µM)
Fusarium reticulatum
  MIC50: > 16 µg/mL
  MIC90: > 16 µg/mL
Candida albicans
  MIC50: 0.06 µg/mL (≈ 0.0549 µM)
  MIC90: 0.12 µg/mL (≈ 0.11 µM)
[Candida] inconspicua
  MIC50: 0.06 µg/mL (≈ 0.0549 µM)
  MIC90: 0.5 µg/mL (≈ 0.457 µM)
Rhizomucor
  MIC50: > 16 µg/mL
  MIC90: > 16 µg/mL
Kluyveromyces marxianus
  MIC50: 0.06 µg/mL (≈ 0.0549 µM)
  MIC90: 0.12 µg/mL (≈ 0.11 µM)
[2]
  MIC50: > 16 µg/mL
  MIC90: > 16 µg/mL
Trichosporon asahii
  MIC50: > 16 µg/mL
  MIC90: > 16 µg/mL
Papiliotrema laurentii
  MIC50: > 16 µg/mL
  MIC90: > 16 µg/mL
Lichtheimia corymbifera
  MIC50: > 16 µg/mL
  MIC90: > 16 µg/mL
Lomentospora prolificans
  MIC50: 8 µg/mL (≈ 7.32 µM)
  MIC90: > 16 µg/mL
